Laboratory results from ChEMBL document CHEMBL5058577, “EUbOPEN Chemogenomics Library 2 (Multiplex)” (2022).

Test system: U2OS
Assay: Multiplex assay against U2OS
Type: toxicity, cell-based
Conditions: human
Procedure, shortened: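 On a CQ1 microscope at 37°C and 5% CO2, live cells were imaged after compound addition. They had been stained at seeding with Hoechst33342, BioTracker Green Microtubule Cytoskeleton Dye, MitoTracker Red and Annexin V Alexa Fluor 680. CellPathfinder machine-learning gating assigned cells to Hoechst high-intensity objects or normal cells, normal cells to healthy, pyknosed or fragmented nuclei, and pyknosed cells to mitotic or apoptotic. Tubulin, mitochondrial-mass and membrane-permeability phenotypes are per cents of healthy-nucleus cells.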

[1] = 12 h, 1 µM, compound concentration 1 uM, replicate 1
[2] = 12 h, 1 µM, compound concentration 1 uM, replicate 2
[3] = 12 h, 10 µM, compound concentration 10 uM, replicate 1
[4] = 12 h, 10 µM, compound concentration 10 uM, replicate 2
[5] = 24 h, 1 µM, compound concentration 1 uM, replicate 1
[6] = 24 h, 1 µM, compound concentration 1 uM, replicate 2
[7] = 24 h, 10 µM, compound concentration 10 uM, replicate 1
[8] = 24 h, 10 µM, compound concentration 10 uM, replicate 2
[9] = 48 h, 1 µM, compound concentration 1 uM, replicate 1
[10] = 48 h, 1 µM, compound concentration 1 uM, replicate 2
[11] = 48 h, 10 µM, compound concentration 10 uM, replicate 1
[12] = 48 h, 10 µM, compound concentration 10 uM, replicate 2

`CC(=O)NCCc1c(Cc2ccccc2)[nH]c2ccccc12` [LUZINDOLE] was tested, and the “Population Apoptotic (%)” value [1] was 72%, the “Population Fragmented Nuclei (%)” value [1] was 25% and the “Population Healthy Nuclei (%)” value [1] was 65%. The “Population Hoechst High Intensity Objects (%)” value [1] was 3%, the “Population Membrane Permeable-Phenotype (%)” value [1] was 3% and the “Population Mitochondria Different-Phenotype (%)” value [1] was 4%. For the same compound, the “Population Mitotic Cells (%)” value [1] was 27%, the “Population Normal (%)” value [1] was 96% and the “Population Pyknosed Nuclei (%)” value [1] was 9%. For the same compound, the “Population Tubulin-Different-Phenotype (%)” value [1] was 1%, the “Total Cell Count” value [1] was 233 and the “Population Apoptotic (%)” value [2] was 100%. For the same compound, the “Population Fragmented Nuclei (%)” value [2] was 19%, the “Population Healthy Nuclei (%)” value [2] was 77% and the “Population Hoechst High Intensity Objects (%)” value [2] was 2%. The “Population Membrane Permeable-Phenotype (%)” value [2] was 6%, the “Population Mitochondria Different-Phenotype (%)” value [2] was 2% and the “Population Mitotic Cells (%)” value [2] was 0%. For the same compound, the “Population Normal (%)” value [2] was 97%, the “Population Pyknosed Nuclei (%)” value [2] was 3% and the “Population Tubulin-Different-Phenotype (%)” value [2] was 2%. For the same compound, the “Total Cell Count” value [2] was 134, the “Population Apoptotic (%)” value [3] was 81% and the “Population Fragmented Nuclei (%)” value [3] was 26%. The “Population Healthy Nuclei (%)” value [3] was 65%, the “Population Hoechst High Intensity Objects (%)” value [3] was 2% and the “Population Membrane Permeable-Phenotype (%)” value [3] was 8%. For the same compound, the “Population Mitochondria Different-Phenotype (%)” value [3] was 3%, the “Population Mitotic Cells (%)” value [3] was 18% and the “Population Normal (%)” value [3] was 97%. For the same compound, the “Population Pyknosed Nuclei (%)” value [3] was 7%, the “Population Tubulin-Different-Phenotype (%)” value [3] was 4% and the “Total Cell Count” value [3] was 291. For the same compound, the “Population Apoptotic (%)” value [4] was 76%, the “Population Fragmented Nuclei (%)” value [4] was 13% and the “Population Healthy Nuclei (%)” value [4] was 78%. For the same compound, the “Population Hoechst High Intensity Objects (%)” value [4] was 1%, the “Population Membrane Permeable-Phenotype (%)” value [4] was 5% and the “Population Mitochondria Different-Phenotype (%)” value [4] was 2%. For the same compound, the “Population Mitotic Cells (%)” value [4] was 23%, the “Population Normal (%)” value [4] was 98% and the “Population Tubulin-Different-Phenotype (%)” value [4] was 3%. For the same compound, the “Total Cell Count” value [4] was 179, the “Population Apoptotic (%)” value [5] was 90% and the “Population Fragmented Nuclei (%)” value [5] was 19%. The “Population Healthy Nuclei (%)” value [5] was 68%, the “Population Hoechst High Intensity Objects (%)” value [5] was 4% and the “Population Membrane Permeable-Phenotype (%)” value [5] was 2%. The “Population Mitochondria Different-Phenotype (%)” value [5] was 3%, the “Population Mitotic Cells (%)” value [5] was 10% and the “Population Normal (%)” value [5] was 95%. The “Population Pyknosed Nuclei (%)” value [5] was 12%, the “Population Tubulin-Different-Phenotype (%)” value [5] was 3% and the “Total Cell Count” value [5] was 260. For the same compound, the “Population Apoptotic (%)” value [6] was 88%, the “Population Fragmented Nuclei (%)” value [6] was 18% and the “Population Healthy Nuclei (%)” value [6] was 70%. The “Population Hoechst High Intensity Objects (%)” value [6] was 0%, the “Population Membrane Permeable-Phenotype (%)” value [6] was 5% and the “Population Mitochondria Different-Phenotype (%)” value [6] was 1%. The “Population Mitotic Cells (%)” value [6] was 11%, the “Population Normal (%)” value [6] was 99% and the “Population Pyknosed Nuclei (%)” value [6] was 10%. The “Population Tubulin-Different-Phenotype (%)” value [6] was 4%, the “Total Cell Count” value [6] was 156 and the “Population Apoptotic (%)” value [7] was 88%. For the same compound, the “Population Fragmented Nuclei (%)” value [7] was 25%, the “Population Healthy Nuclei (%)” value [7] was 66% and the “Population Hoechst High Intensity Objects (%)” value [7] was 2%. The “Population Membrane Permeable-Phenotype (%)” value [7] was 6%, the “Population Mitochondria Different-Phenotype (%)” value [7] was 3% and the “Population Mitotic Cells (%)” value [7] was 12%. For the same compound, the “Population Normal (%)” value [7] was 97%, the “Population Pyknosed Nuclei (%)” value [7] was 7% and the “Population Tubulin-Different-Phenotype (%)” value [7] was 4%. For the same compound, the “Total Cell Count” value [7] was 342, the “Population Apoptotic (%)” value [8] was 85% and the “Population Fragmented Nuclei (%)” value [8] was 11%. For the same compound, the “Population Healthy Nuclei (%)” value [8] was 80%, the “Population Hoechst High Intensity Objects (%)” value [8] was 0% and the “Population Mitochondria Different-Phenotype (%)” value [8] was 1%. For the same compound, the “Population Mitotic Cells (%)” value [8] was 15%, the “Population Normal (%)” value [8] was 99% and the “Population Pyknosed Nuclei (%)” value [8] was 8%. The “Population Tubulin-Different-Phenotype (%)” value [8] was 3%, the “Total Cell Count” value [8] was 236 and the “Population Apoptotic (%)” value [9] was 91%. For the same compound, the “Population Fragmented Nuclei (%)” value [9] was 16%, the “Population Healthy Nuclei (%)” value [9] was 74% and the “Population Hoechst High Intensity Objects (%)” value [9] was 2%. For the same compound, the “Population Membrane Permeable-Phenotype (%)” value [9] was 3%, the “Population Mitochondria Different-Phenotype (%)” value [9] was 2% and the “Population Mitotic Cells (%)” value [9] was 8%. For the same compound, the “Population Normal (%)” value [9] was 97%, the “Population Pyknosed Nuclei (%)” value [9] was 9% and the “Population Tubulin-Different-Phenotype (%)” value [9] was 2%. The “Total Cell Count” value [9] was 395, the “Population Apoptotic (%)” value [10] was 80% and the “Population Fragmented Nuclei (%)” value [10] was 11%. For the same compound, the “Population Healthy Nuclei (%)” value [10] was 77%, the “Population Hoechst High Intensity Objects (%)” value [10] was 1% and the “Population Membrane Permeable-Phenotype (%)” value [10] was 8%. The “Population Mitochondria Different-Phenotype (%)” value [10] was 1%, the “Population Mitotic Cells (%)” value [10] was 20% and the “Population Normal (%)” value [10] was 98%. For the same compound, the “Population Pyknosed Nuclei (%)” value [10] was 11%, the “Population Tubulin-Different-Phenotype (%)” value [10] was 4% and the “Total Cell Count” value [10] was 217. The “Population Apoptotic (%)” value [11] was 89%, the “Population Fragmented Nuclei (%)” value [11] was 21% and the “Population Healthy Nuclei (%)” value [11] was 69%. For the same compound, the “Population Hoechst High Intensity Objects (%)” value [11] was 2%, the “Population Membrane Permeable-Phenotype (%)” value [11] was 6% and the “Population Mitochondria Different-Phenotype (%)” value [11] was 3%. The “Population Mitotic Cells (%)” value [11] was 10%, the “Population Normal (%)” value [11] was 97% and the “Population Pyknosed Nuclei (%)” value [11] was 8%. The “Population Tubulin-Different-Phenotype (%)” value [11] was 3%, the “Total Cell Count” value [11] was 446 and the “Population Apoptotic (%)” value [12] was 100%. The “Population Fragmented Nuclei (%)” value [12] was 11%, the “Population Healthy Nuclei (%)” value [12] was 82% and the “Population Hoechst High Intensity Objects (%)” value [12] was 1%. The “Population Membrane Permeable-Phenotype (%)” value [12] was 5%, the “Population Mitochondria Different-Phenotype (%)” value [12] was 2% and the “Population Mitotic Cells (%)” value [12] was 0%. For the same compound, the “Population Normal (%)” value [12] was 98%, the “Population Pyknosed Nuclei (%)” value [12] was 5% and the “Total Cell Count” value [12] was 354.
